Source: ChEMBL document CHEMBL5149972, “Novel Antimalarial Tetrazoles and Amides Active against the Hemoglobin Degradation Pathway in Plasmodium falciparum” (J Med Chem, 2021)
pEC50, pIC50: −log10 of the molar value. In brackets after ≈: the same amount, converted by molar mass.

What was measured:
[1] = test system: Plasmodium falciparum; assay: Antiplasmodial activity against drug resistant Plasmodium falciparum Dd2 infected in human RBC assessed as parasite growth inhibition incubated for 72 hrs by SYBR Green dye based fluorescence assay; format: functional, organism-based; settings: Plasmodium falciparum, Dd2, Erythrocyte, 72 h
How it was run: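 Blood-stage cultures at 2% hematocrit, human O+ RBCs, RPMI 1640 + 25 mM HEPES, 0.5% Albumax-I, 23 mM bicarbonate, 92 μM hypoxanthine. Start at 0.5% parasitemia; 72 h at 37°C, 5% CO₂; freeze-thaw, then SYBR Green in saponin/Triton lysis buffer, 4 h RT dark; fluorescence ex 485/em 535 nm. 10-point curves, technical duplicates or triplicates, final 0.5% DMSO; four-parameter fit gives EC₅₀; mean ± std dev of biological replicates.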

[2] = Kinetic solubility of compound in PBS at pH 2 by HPLC analysis; format: physicochemical; settings: read-out: Kinetic_solubility
[3] = Kinetic solubility of compound in PBS at pH 6.5 by HPLC analysis; format: physicochemical; settings: read-out: Kinetic_solubility
[4] = test system: Plasmodium berghei; assay: Antiplasmodial activity against liver stage Plasmodium berghei ANKA expressing GFP-Luc-SMCO infected in human HepG2-A16-CD81EGFP cells assessed as reduction in liver-stage development of luciferase-expressing parasite by luciferase reporter gene based bioluminescence assay; format: functional, organism-based
How it was run: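 Pb-Luc (P. berghei ANKA-GFP-Luc-SMCON) sporozoites infect HepG2-A16-CD81EGFP cells in phenol red-free DMEM with 5% FBS, glutamine, penicillin/streptomycin; compounds scored for blocking liver-stage development by luciferase signal.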

[5] = test system: Plasmodium falciparum; assay: Antiplasmodial activity against Plasmodium falciparum NF54 infected in human RBC assessed as parasite growth inhibition incubated for 72 hrs by SYBR Green dye based fluorescence assay; format: functional, organism-based; settings: NF54, Erythrocyte
[6] = test system: Plasmodium falciparum; assay: Antiplasmodial activity against chloroquine and pyrimethamine resistant Plasmodium falciparum K1 infected in human RBC assessed as parasite growth inhibition incubated for 72 hrs by SYBR Green dye based fluorescence assay; format: functional, organism-based; settings: K1, Erythrocyte
[7] = test system: Plasmodium falciparum; assay: Antiplasmodial activity against chloroquine and pyrimethamine resistant Plasmodium falciparum 7G8 infected in human RBC assessed as parasite growth inhibition incubated for 72 hrs by SYBR Green dye based fluorescence assay; format: functional, organism-based; settings: 7G8, Erythrocyte
[8] = test system: Plasmodium falciparum; assay: Antiplasmodial activity against piperaquine and pyrimethamine resistant Plasmodium falciparum RF12 infected in human RBC assessed as parasite growth inhibition incubated for 72 hrs by SYBR Green dye based fluorescence assay; format: functional, organism-based; settings: RF12, Erythrocyte
[9] = test system: Plasmodium falciparum; assay: Antiplasmodial activity against chloroquine and pyrimethamine resistant Plasmodium falciparum Dd2 infected in human RBC assessed as parasite growth inhibition incubated for 72 hrs by SYBR Green dye based fluorescence assay; format: functional, organism-based; settings: Dd2, Erythrocyte
How it was run: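 O+ human RBCs at 2% hematocrit and 0.5% starting parasitemia, in RPMI 1640 with 25 mM HEPES, 0.5% Albumax-I, bicarbonate and hypoxanthine. Serial dilutions in triplicate, 0.5% DMSO final, 72 h at 37°C, 5% CO2. Frozen at −80°C, lysed with SYBR Green in saponin/Triton buffer for 4 h in the dark. Ex 485/em 535 nm. EC50 from four-parameter fit; biphasic fit where curves were biphasic.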

[10] = test system: Plasmodium falciparum; assay: Antiplasmodial activity against chloroquine resistant Plasmodium falciparum Dd2-GC03 mutant replaced with 3D7 pfcrt sequence at endogenous pfcrt Dd2 locus infected in human RBC assessed as parasite growth inhibition incubated for 72 hrs by SYBR Green dye based fluorescence assay; format: functional, organism-based; settings: Erythrocyte
How it was run: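 Gene-edited Dd2 lines with the endogenous pfcrt locus replaced by zinc-finger nuclease editing. Concentration-response curves run with technical duplicates at each concentration; values are the average of two biological replicates, with std dev given where more replicates were collected.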

[11] = test system: Plasmodium falciparum; assay: Antiplasmodial activity against lab-derived […] resistant Plasmodium falciparum Dd2-PfeEF2 mutant infected in human RBC assessed as parasite growth inhibition incubated for 72 hrs by SYBR Green dye based fluorescence assay; format: functional, organism-based; settings: Erythrocyte
[12] = test system: Plasmodium falciparum; assay: Antiplasmodial activity against lab-derived MMV390048 resistant Plasmodium falciparum Dd2-Pfpi4K mutant infected in human RBC assessed as parasite growth inhibition incubated for 72 hrs by SYBR Green dye based fluorescence assay; format: functional, organism-based; settings: Erythrocyte
[13] = test system: Plasmodium falciparum; assay: Antiplasmodial activity against lab-derived DSM265 resistant Plasmodium falciparum Dd2-PfDHODH mutant infected in human RBC assessed as parasite growth inhibition incubated for 72 hrs by SYBR Green dye based fluorescence assay; format: functional, organism-based; settings: Erythrocyte
[14] = test system: Plasmodium falciparum; assay: Antiplasmodial activity against lab-derived KAF156 resistant Plasmodium falciparum Dd2-Pfcarl mutant infected in human RBC assessed as parasite growth inhibition incubated for 72 hrs by SYBR Green dye based fluorescence assay; format: functional, organism-based; settings: Erythrocyte
[15] = test system: Plasmodium falciparum; assay: Antiplasmodial activity against lab-derived ELQ300 resistant Plasmodium falciparum Dd2-PfCytB mutant infected in human RBC assessed as parasite growth inhibition incubated for 72 hrs by SYBR Green dye based fluorescence assay; format: functional, organism-based; settings: Erythrocyte
[16] = test system: Hemozoin; assay: Inhibition of Beta-hematin assessed as bis-pyridyl-Fe(III)PPIX complex formation incubated for 5 hrs by NP40 detergent-mediated colorimetric assay
[17] = Inhibition of hemozoin formation in sorbitol-synchronized early ring stage plasmodium falciparum NF54 trophozoites assessed as fold increase in free heme-Fe level at 3 times EC50 incubated for 32 hrs by flow cytometry analysis; format: functional
How it was run: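 Trophozoites were saponin-released (0.05%), PBS-washed, counted by flow cytometry, then hypotonically lysed and sonicated. Heme was fractionated with HEPES, SDS, pyridine and NaOH and read as Fe(III)heme–pyridine absorbance against a heme standard curve (fg/cell). Three biological replicates; Student's t-test.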

[18] = test system: Plasmodium falciparum; assay: (§1) Antiplasmodial activity against Rac-N-(Pyridin-3-yl(1-(o-tolyl)-1H-tetrazol-5-yl)methyl)-N-(3-(trifluoromethyl)benzyl)Cyclopropanamine resistant Plasmodium falciparum 3D7 clone F1-B6 ring-stage parasite assessed as parasite growth inhibition incubated for 72 hrs by SYBR Green and MitoTracker Deep Red FM dye based flow cytometry; format: functional, organism-based
How it was run: (§2)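 Clonal 3D7-A10 lines recovered after single-step selection; ring stages at 0.2% parasitemia, 1% hematocrit in RPMI-1640 with 0.5% Albumax. 72 h exposure to a 10-point 2-fold dilution series in duplicate with DMSO controls, final DMSO <0.5%. Survival read by flow cytometry, SYBR Green as nuclear stain and MitoTracker Deep Red FM as vital dye. EC₅₀ and EC₉₀ reported with fold shift relative to parental 3D7-A10.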

[19] = test system: Plasmodium falciparum; assay: as §1, with “F1-E4” for “F1-B6”; format: functional, organism-based; how it was run: as §2
[20] = test system: Plasmodium falciparum; assay: as §1, with “F2-A10” for “F1-B6”; format: functional, organism-based; how it was run: as §2
[21] = test system: Plasmodium falciparum; assay: as §1, with “F2-A11” for “F1-B6”; format: functional, organism-based; how it was run: as §2
[22] = test system: Plasmodium falciparum; assay: as §1, with “F2-H12” for “F1-B6”; format: functional, organism-based; how it was run: as §2

Cc1ccccc1-n1nnnc1C(c1cccnc1)N(Cc1cccc(C(F)(F)F)c1)C1CC1 (racemic)
pEC50 [1]: 6.27
solubility kinetic [2]: 12 µg/mL (≈ 25.8 µM)
solubility kinetic [3]: 1.5 µg/mL (≈ 3.23 µM)
pEC50 [4]: 5.14
pEC50 [5]: 6.32
pEC50 [6]: 6.44
pEC50 [7]: 6.74
pEC50 [8]: 6.21
pEC50 [9]: 6.27
pEC50 [10]: 6.05
pEC50 [11]: 6.04
pEC50 [12]: 6.12
pEC50 [13]: 6.10
pEC50 [14]: 6.19
pEC50 [15]: 6.07
pIC50 [16]: 4.12
fold change (FC) [17]: 6
pEC50 ([18]; 3D7 clone F1-B6, 72 h): 6.26
EC90 ([18]; 3D7 clone F1-B6, time 72 hrs): 1100 nM
pEC50 ([19]; 3D7 clone F1-E4, 72 h): 6.13
EC90 ([19]; 3D7 clone F1-E4, time 72 hrs): 1500 nM
pEC50 ([20]; 3D7 clone F2-A10, 72 h): 6.08
EC90 ([20]; 3D7 clone F2-A10, time 72 hrs): 1500 nM
pEC50 ([21]; 3D7 clone F2-A11, 72 h): 6.17
EC90 ([21]; 3D7 clone F2-A11, time 72 hrs): 1300 nM
pEC50 ([22]; 3D7 clone F2-H12, 72 h): 6.19
EC90 ([22]; 3D7 clone F2-H12, time 72 hrs): 1300 nM
